Experimental data from ChEMBL document CHEMBL4680191, “Discovery of novel akt1 inhibitor induces autophagy associated death in hepatocellular carcinoma cells” (Eur J Med Chem, 2020).
The source made the active and inactive calls. No cut-off for these calls is given here.

Key:
[1] = system: Huh-7; assay: Induction of autophagy in human Huh-7 cells harboring mCherry-GFP-LC assessed as increase in autophagosome puncta formation at 0.2 uM by fluorescence assay; format: functional, cell-based
[2] = system: Huh-7; assay: Induction of autophagy in human Huh-7 cells assessed as reduction in cathepsin B activity at 0.2 uM in presence of Baf-A1; format: functional, cell-based
[3] = system: Huh-7; assay: Induction of apoptosis in human Huh-7 cells assessed as necrotic cells at 0.1 uM by Annexin V/propidium iodide staining based flow cytometric analysis (reference value: 0.59%); format: functional
[4] = system: SMMC-7721; assay: Cytotoxicity against human SMMC-7721 cells assessed as reduction in cell viability by MTT assay; format: functional, cell-based
How it was run: (§1)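 Hepatoma cells were grown in DMEM with 10% FBS and streptomycin, then treated with compounds. Viability was read by MTT.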

[5] = system: Huh-7; assay: Induction of autophagy in human Huh-7 cells assessed as increase in LC3-2 protein expression at 0.1 to 0.2 uM by Western blot analysis; format: functional, cell-based; settings: dose 0.1-0.2 µM
How it was run: (§2)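 Huh-7 cells were treated with or without compound. Total protein extracts were separated by SDS-PAGE and transferred to PVDF. Membranes were probed with primary antibodies, then HRP-conjugated secondary antibody (1:10,000), and detected by enhanced chemiluminescence.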

[6] = system: Huh-7; assay: Antitumour activity against human Huh-7 cells xenografted in nude mouse assessed as reduction in tumour growth at […], ip up to 15 days; format: functional, organism-based; settings: time day <=15
How it was run: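 Nude mice bearing subcutaneous Huh-7 xenografts received 25 or 50 mg/Kg compound intraperitoneally. Tumor volume was followed from day 1 to day 15, with excised tumors weighed at the end. Body weight was also monitored.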

[7] = system: Huh-7; assay: Induction of autophagy in human Huh-7 cells assessed as reduction in cathepsin B activity at 0.2 uM in presence of 3-MA; format: functional, cell-based
[8] = system: Huh-7; assay: Antitumour activity against human Huh-7 cells xenografted in nude mouse assessed as decrease in p62/SQSTMI at 20 to 50 mg/kg, ip up to 15 days by immunohistochemical analysis; format: functional, organism-based; settings: dose 20-50 mg/kg, time day <=15
How it was run: (§3)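 Tumors came from Huh-7 xenografted nude mice dosed intraperitoneally at 25 or 50 mg/Kg for 15 days. For IHC, sections underwent microwave antigen retrieval (EDTA pH 8.0 or citrate pH 6.0), then primary antibody at 37 °C for 30-40 min. HRP polymer/secondary was applied for 30 min, with DAB development and control IgG.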

[9] = system: Huh-7; assay: Induction of autophagy in human Huh-7 cells assessed as reduction in cell viability up to 72 hrs in presence of Baf-A1 by MTT assay; format: functional, cell-based; settings: time hrs <=72
[10] = system: Huh-7; assay: Induction of autophagy flux arrest in human Huh-7 cells assessed as reduction in LC3 at 0.2 uM by immunofluorescence staining based assay; format: functional, cell-based
How it was run: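 Huh-7 cells with or without 0.2 µM compound were immunofluorescently co-stained for LC3 (autophagosome) and LAMP1 (lysosome). Co-localization was assessed by fluorescence imaging.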

[11] = system: Hep 3B2; assay: Cytotoxicity against human Hep3B cells assessed as reduction in cell viability by MTT assay; format: functional, cell-based; how it was run: as §1
[12] = system: Huh-7; assay: Induction of autophagy in human Huh-7 cells assessed as reduction in cathepsin D activity at 0.2 uM in presence of 3-MA; format: functional, cell-based
[13] = system: Huh-7; assay: Induction of apoptosis in human Huh-7 cells assessed as late apoptotic cells at 0.1 uM by Annexin V/propidium iodide staining based flow cytometric analysis (reference value: 3.15%); format: functional
[14] = system: Huh-7; assay: Induction of autophagy in human Huh-7 cells assessed as reduction in cathepsin D activity at 0.2 uM in presence of Baf-A1; format: functional, cell-based
[15] = system: Huh-7; assay: Induction of apoptosis in human Huh-7 cells assessed as upregulation of cytochromeC protein expression at 0.1 to 0.2 uM by Western blot analysis; format: functional, cell-based; settings: dose 0.1-0.2 µM; how it was run: as §2
[16] = system: Huh-7; assay: Induction of apoptosis in human Huh-7 cells assessed as early apoptotic cells at 0.2 uM by Annexin V/propidium iodide staining based flow cytometric analysis (reference value: 1.43%); format: functional
[17] = system: Huh-7; assay: Cytotoxicity against human Huh-7 cells assessed as reduction in cell viability by MTT assay; format: functional, cell-based; how it was run: as §1
[18] = system: Huh-7; assay: Induction of apoptosis in human Huh-7 cells assessed as reduction in Bcl-2 expression at 0.1 to 0.2 uM Western blot analysis; format: functional, cell-based; settings: dose 0.1-0.2 µM; how it was run: as §2
[19] = system: Huh-7; assay: Induction of apoptosis in human Huh-7 cells assessed as viable cells at 0.2 uM by Annexin V/propidium iodide staining based flow cytometric analysis (reference value: 94.83%); format: functional; settings: read-out: Activity
[20] = target: cAMP-dependent protein kinase catalytic subunit alpha (Homo sapiens) (UniProt P17612); assay: Inhibition of full length human PKAcalpha assessed as remaining activity at 1 uM using LRRASLG as substrate incubated for 40 mins by scintillation counting method relative to control
How it was run: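 Run as an outsourced KinaseProfiler service, with human PKA and Akt1, Akt2 and Akt3 in the same panel. Each compound was tested at a single 1 µM concentration, and the result is reported as kinase activity remaining, as a percentage of control.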

[21] = Effect on total GDK3beta protein level in human Huh-7 cells at 0.1 to 0.2 uM by Western blot analysis; format: ADME, cell-based; settings: huh-7, 0.2 µM, dose 0.1-0.2 µM; how it was run: as §2
[22] = system: Huh-7; assay: Induction of apoptosis in human Huh-7 cells assessed as early apoptotic cells at 0.1 uM by Annexin V/propidium iodide staining based flow cytometric analysis (reference value: 1.43%); format: functional
[23] = Effect on total AKT level in human Huh-7 cells xenografted in nude mouse at 20 to 50 mg/kg, ip up to 15 days by immunohistochemical analysis; format: ADME, organism-based; settings: in vivo, 360 h, dose 20-50 mg/kg, time <=15 day; how it was run: as §3
[24] = Effect on total AKT protein level in human Huh-7 cells at 0.1 to 0.2 uM by Western blot analysis; format: ADME, cell-based; settings: huh-7, 0.2 µM, dose 0.1-0.2 µM; how it was run: as §2

SMILES: O=C(C(CNC1CCCC1)c1ccc(Cl)cc1)N1CCN(c2ncnc3sc4c(c23)CCC4)CC1 (centres undefined)
- Activity [1]: Active
- Activity [2]: Active
- Activity [3]: 2.69%
- IC50 [4]: 386 nM
- Activity [5]: Active
- Activity [6]: Active
- Activity [7]: inactive
- Activity [8]: Active
- Activity [9]: Active
- Activity [10]: Active
- IC50 [11]: 131 nM
- Activity [12]: inactive
- Activity [13]: 7.92%
- Activity [14]: Active
- Activity [15]: Active
- Activity [16]: 7.1%
- IC50 [17]: 76 nM
- Activity [18]: Active
- viability at 0.2 µM [19]: 80.8%
- Activity [20]: 35%
- Activity [21]: Non-Toxic
- Activity [22]: 5.15%
- Activity [23]: Non-Toxic
- Activity [24]: Non-Toxic
